Target: T1, Androgen receptor (Homo sapiens) (UniProt P10275)
T1 sequence (whole entry): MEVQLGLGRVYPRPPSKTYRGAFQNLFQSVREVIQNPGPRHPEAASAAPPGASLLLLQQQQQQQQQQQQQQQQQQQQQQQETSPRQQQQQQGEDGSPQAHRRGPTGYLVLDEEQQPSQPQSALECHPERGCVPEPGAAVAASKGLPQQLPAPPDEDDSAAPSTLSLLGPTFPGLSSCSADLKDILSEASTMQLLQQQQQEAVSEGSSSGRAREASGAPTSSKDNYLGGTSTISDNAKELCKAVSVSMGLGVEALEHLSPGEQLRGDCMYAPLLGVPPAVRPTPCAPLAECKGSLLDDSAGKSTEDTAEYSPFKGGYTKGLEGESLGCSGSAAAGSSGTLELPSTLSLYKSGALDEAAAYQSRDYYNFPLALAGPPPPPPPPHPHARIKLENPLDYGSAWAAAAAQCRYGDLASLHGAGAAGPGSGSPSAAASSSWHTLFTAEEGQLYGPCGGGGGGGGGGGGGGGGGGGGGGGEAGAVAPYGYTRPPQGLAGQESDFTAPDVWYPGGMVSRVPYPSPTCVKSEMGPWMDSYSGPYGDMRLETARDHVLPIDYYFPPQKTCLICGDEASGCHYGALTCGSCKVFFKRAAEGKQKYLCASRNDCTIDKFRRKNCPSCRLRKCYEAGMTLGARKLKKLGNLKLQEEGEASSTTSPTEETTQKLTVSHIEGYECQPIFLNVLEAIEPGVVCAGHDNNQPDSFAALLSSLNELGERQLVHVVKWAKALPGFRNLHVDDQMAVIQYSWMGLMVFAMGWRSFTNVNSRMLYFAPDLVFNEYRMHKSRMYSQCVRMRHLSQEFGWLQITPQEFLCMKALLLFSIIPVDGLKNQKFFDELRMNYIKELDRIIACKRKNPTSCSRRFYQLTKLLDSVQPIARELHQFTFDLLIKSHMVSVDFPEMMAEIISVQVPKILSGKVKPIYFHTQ
Experiment: Antagonist activity at wild type androgen receptor in human PC3 cells transiently transfected with pCMV-MMTV-Luc assessed as suppression of DHT-induced receptor transactivation
Format: functional, cell-based
Details: PC-3
Procedure, shortened: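 PC-3 cells seeded 24 h before co-transfection with MMTV-luciferase reporter (100 ng), the wild-type, T877A, W741C or H874Y AR plasmid (10 ng) and Renilla null luciferase (10 ng) using Lipofectamine 2000. Medium switched after 5 h to phenol red-free RPMI 1640 with 10% charcoal-stripped FBS. After 16 h, 0.1 nM DHT ± compound (0.1, 1.0 µM) for 24 h. Dual-luciferase read-out, Renilla-standardized, normalized to DHT alone (100%).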

CC1=C(/C=C/C(=O)/C=C/c2cccc(C(F)(F)F)c2)C(C)(C)CCC1O (stereo unspecified)
Activity: Dose-dependent effect

From ChEMBL document CHEMBL1136847, “Syntheses and potential anti-prostate cancer activities of ionone-based chalcones” (Bioorg Med Chem Lett, 2009)
